Results reported in paper PMC7719388 (Clinical and Translational Science, 2020).
Entries after “also recorded” stand apart in the source; their conditions may differ. Read-outs that look alike come from different tables or passages of the source. Blank lines part the entries; values can stand above or below the compound they belong to.

Legend:
healthy male subjects [1] = assay: First-in-human single ascending dose study: safety and tolerability; type: in vivo
Procedure, shortened: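 Six cohorts were randomized 6 active vs 2 placebo (5 vs 2 in cohort 1), with two sentinel subjects dosed 48 h ahead. Dosing was a 30-min IV infusion. Cohorts 1–3 used sterile water diluent and an 18G cannula. Cohorts 4–6 used 5% glucose at 1 mg/mL, a 16G cannula in the largest antecubital vein and a 5 mL 5% glucose flush. Monitoring covered AEs, physical examinations, vital signs, 24-h Holter and laboratory tests; discharge was at 7 days.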

[2] = Pharmacokinetics after 30-minute intravenous infusion; type: in vivo, human
Procedure, shortened: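 Healthy men received a 30-min IV infusion of test compound. Serum levels were measured by validated LC‑MS/MS (lower limit of quantification 5 ng/mL), with samples taken after each ECG extraction. Noncompartmental analysis was done per dose level. Values below the limit were set to zero before Tmax and treated as missing after Tmax.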

healthy male subjects [3] = assay: 24-hour Holter ECG: QTcF, QT subintervals and concentration-effect analysis; type: in vivo, human; conditions: for ΔΔ Tp‐Tend / ΔΔJp‐Tpc / ΔΔQRS / ΔΔQTcF: model prediction at geometric mean Cmax
Procedure, shortened: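 Healthy men aged 18–45 received a 30-min IV infusion of test compound or 0.9% NaCl placebo, randomized and double-blind. 12-lead Holter recording ran for 24 h from just before dosing. At set times subjects lay supine for at least 8 min, and triplicate ECGs were extracted from the last 3 min. A blinded operator used global median beat analysis. QT was Fridericia-corrected and split into QRS, Jp‑Tpc and Tp‑Tend. Placebo-corrected change from baseline was modelled linearly against concentration, with subject as a random effect, and predicted at geometric mean Cmax per dose.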

healthy male subjects [4] = assay: Tremorography; type: in vivo, human; conditions: all dose levels
Procedure, shortened: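 A three-axis accelerometer was taped to the dorsal mid third ray of the right hand. Subjects sat semirecumbent with the arm extended horizontally, hand dorsum up, at predefined pre- and post-dose times. Each axis was bandpass filtered at 1–20 Hz (zero-phase third-order Butterworth). Power spectral densities were combined by L1-norm, and the read-outs were peak frequency and its amplitude.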

KCa2 channel [5] = assay: In vitro inhibition of KCa2 channels; type: biochemical; conditions: equivalent of 0.77 µM
KCa2 channel [6] = conditions: cited from earlier work
[7] = test system: Kv11.1 (human ether‐à‐go‐go‐related gene) channel; conditions: read-out: IC50 for the Kv11.1 channel; in vitro; ref unpublished data; cited from earlier work
[8] = in man, assumed; cited from earlier work
minipigs = conditions: high dose levels (equivalent to 27.3 mg/kg in man); cited from earlier work
conscious pigs = conditions: ref unpublished data; cited from earlier work
[9] = in vitro, 30 µM (estimated concentration: 12,000 ng/mL); preclinical; cited from earlier work
[10] = cited from earlier work
[11] = 2 mg/kg, mean volume 15.0 mL, 6 subjects
[12] = 2 mg/kg, mean volume 33.3 mL, 6 subjects
[13] = 1.5 and 2 mg/kg, 3+3 subjects, changed formulation
[14] = 3 and 4 mg/kg, 3+3 subjects, changed formulation
[15] = 5 and 6 mg/kg, 3+3 subjects, changed formulation

Geometric mean Cmax of AP30663 ([2]; 1 mg/kg, 5 mg/mL): 3398 ng/mL
Geometric mean Cmax of AP30663 ([2]; 1.5 mg/kg, 1 mg/mL): 4428 ng/mL
Geometric mean Cmax of AP30663 ([2]; 2 mg/kg, 1 mg/mL): 4644 ng/mL
Geometric mean Cmax of AP30663 ([2]; 2 mg/kg, 5 mg/mL): 6609 ng/mL
Geometric mean Cmax of AP30663 ([2]; 2 mg/kg, 10 mg/mL): 7154 ng/mL
Geometric mean Cmax of AP30663 ([2]; 3 mg/kg, 1 mg/mL): 7950 ng/mL
Geometric mean Cmax of AP30663 ([2]; 4 mg/kg, 1 mg/mL): 7994 ng/mL
Geometric mean Cmax of AP30663 ([2]; 5 mg/kg, 1 mg/mL): 7941 ng/mL
observed maximum total plasma concentration ([2]; 6 mg/kg dose level): around 25.5 µM
Geometric mean Cmax of AP30663 ([2]; 6 mg/kg, 1 mg/mL): 10245 ng/mL
dose proportionality of Cmax ([2]; 1-6 mg/kg): less than dose proportional increase
median Tmax ([2]; 30‐minute linear infusion): 30 min
Volume of distribution ([2]; highest dose levels): 98.4 L
clearance ([2]; lower dose levels): 11.5 L/h
Volume of distribution ([2]; lowest dose): 65.8 L
mean clearance ([2]; overall): 12.5 ± 3.2 L/h
clearance ([2]; three highest dose levels): 15.9 L/h
dose normalized Cmax and area under the curve (AUC) ([2]; with increasing doses): decreased with increasing doses
tremorography mean amplitude (healthy male subjects [4]): 0.2 mG^2•Hz^‐1
tremorography recordings (healthy male subjects [4]): normal and unchanged
IC50 for the KCa2 channel, equivalent concentration (KCa2 channel [5]): ~ 300 ng/mL
Compound: CN(CC#N)C(=O)C[C@H](Nc1nc2ccccc2[nH]1)c1cccc(C(F)(F)F)c1 [AP30663]
Number of AEs (healthy male subjects [1]; 1 mg/kg, 5 subjects): 1
Number of infusion site AEs (healthy male subjects [1]; 1 mg/kg, 5 subjects): 1
Severity of AEs (healthy male subjects [1]; 1 mg/kg, 5 subjects): Mild
Number of subjects with AEs (healthy male subjects [1]; 1 mg/kg, 5 subjects, AEs considered related): 1 (20%)
Median duration of AEs (healthy male subjects [1]; 1 mg/kg, 5 subjects, subject lost to follow-up, AE ongoing at day 7): >7 days ^a
Median duration of AEs (healthy male subjects [1]; [11]): 0.521 days
Number of AEs (healthy male subjects [1]; [11]): 4
Number of infusion site AEs (healthy male subjects [1]; [11]): 4
Number of subjects with AEs (healthy male subjects [1]; [11]): 4 (67%)
Severity of AEs (healthy male subjects [1]; [11]): Mild
Median duration of AEs (healthy male subjects [1]; [12]): 32 days
Number of AEs (healthy male subjects [1]; [12]): 10
Number of infusion site AEs (healthy male subjects [1]; [12]): 10
Number of subjects with AEs (healthy male subjects [1]; [12]): 5 (83%)
Severity of AEs (healthy male subjects [1]; [12]): Mild
Median duration of AEs (healthy male subjects [1]; [13]): 1.08 days
Number of AEs (healthy male subjects [1]; [13]): 3
Number of infusion site AEs (healthy male subjects [1]; [13]): 3
Number of subjects with AEs (healthy male subjects [1]; [13]): 1 (33%)
Severity of AEs (healthy male subjects [1]; [13]): Mild
duration of hardening of the vein upon palpation until resolved (healthy male subjects [1]; 2 subjects in cohort 3): ~4 months
Median duration of AEs (healthy male subjects [1]; [14]): 13 days
Number of AEs (healthy male subjects [1]; [14]): 2
Number of infusion site AEs (healthy male subjects [1]; [14]): 2
Number of subjects with AEs (healthy male subjects [1]; [14]): 1 (33%)
Severity of AEs (healthy male subjects [1]; [14]): Mild
Median duration of AEs (healthy male subjects [1]; [15]): 22 days
Number of AEs (healthy male subjects [1]; [15]): 2
Number of infusion site AEs (healthy male subjects [1]; [15]): 2
Number of subjects with AEs (healthy male subjects [1]; [15]): 1 (33%)
Severity of AEs (healthy male subjects [1]; [15]): Mild
central nervous system symptoms or signs (healthy male subjects [1]; all dose levels): no symptoms or signs of engagement of the central nervous system
serious AEs (healthy male subjects [1]; all dose levels): No serious AEs
number of AEs related to the administration site (healthy male subjects [1]; cohorts 1–3): 15
subjects with AEs related to the administration site (healthy male subjects [1]; cohorts 1–3, 10 of 17 subjects): 59%
subjects with AEs related to the administration site (healthy male subjects [1]; cohorts 4–6, 9 of 18 subjects): 50%
number of AEs related to the administration site (healthy male subjects [1]; cohorts 4–6, changed administration procedure): 15
overall safety and tolerability (healthy male subjects [1]; doses up to 6 mg/kg): safe and systemically well‐tolerated; also recorded: safe and well‐tolerated systemically
time to full recovery of infusion site AEs (healthy male subjects [1]; in vivo): up to 110 days
related AEs that were related to the infusion site (healthy male subjects [1]; mild, temporary): 33 of 34
number of AEs considered related to AP30663 administration (healthy male subjects [1]; of 73 AEs in 30 of 47 subjects): 34
ΔΔ Tp‐Tend (healthy male subjects [3]; 1 mg/kg, 5 mg/mL): 1.9 ± 1.3 ms
ΔΔJp‐Tpc (healthy male subjects [3]; 1 mg/kg, 5 mg/mL): 6.2 ± 3.0 ms
ΔΔQRS (healthy male subjects [3]; 1 mg/kg, 5 mg/mL): 1.0 ± 1.0 ms
ΔΔQTcF (healthy male subjects [3]; 1 mg/kg, 5 mg/mL, mean ± SD): 10.5 ± 3.3 ms
ΔΔ Tp‐Tend (healthy male subjects [3]; 1.5 mg/kg, 1 mg/mL): 2.6 ± 1.4 ms
ΔΔJp‐Tpc (healthy male subjects [3]; 1.5 mg/kg, 1 mg/mL): 7.0 ± 3.0 ms
ΔΔQRS (healthy male subjects [3]; 1.5 mg/kg, 1 mg/mL): 0.9 ± 1.0 ms
ΔΔQTcF (healthy male subjects [3]; 1.5 mg/kg, 1 mg/mL): 11.8 ± 3.4 ms
ΔΔ Tp‐Tend (healthy male subjects [3]; 2 mg/kg, 1 mg/mL): 2.8 ± 1.4 ms
ΔΔJp‐Tpc (healthy male subjects [3]; 2 mg/kg, 1 mg/mL): 7.2 ± 3.0 ms
ΔΔQRS (healthy male subjects [3]; 2 mg/kg, 1 mg/mL): 0.9 ± 1.9 ms
ΔΔQTcF (healthy male subjects [3]; 2 mg/kg, 1 mg/mL): 12.0 ± 3.5 ms
ΔΔ Tp‐Tend (healthy male subjects [3]; 2 mg/kg, 5 mg/mL): 4.1 ± 1.7 ms
ΔΔJp‐Tpc (healthy male subjects [3]; 2 mg/kg, 5 mg/mL): 8.8 ± 3.3 ms
ΔΔQRS (healthy male subjects [3]; 2 mg/kg, 5 mg/mL): 0.6 ± 1.1 ms
ΔΔQTcF (healthy male subjects [3]; 2 mg/kg, 5 mg/mL): 14.4 ± 3.9 ms
ΔΔ Tp‐Tend (healthy male subjects [3]; 2 mg/kg, 10 mg/mL): 4.5 ± 1.8 ms
ΔΔJp‐Tpc (healthy male subjects [3]; 2 mg/kg, 10 mg/mL): 9.2 ± 3.3 ms
ΔΔQRS (healthy male subjects [3]; 2 mg/kg, 10 mg/mL): 0.5 ± 1.1 ms
ΔΔQTcF (healthy male subjects [3]; 2 mg/kg, 10 mg/mL): 15.1 ± 4.1 ms
ΔΔ Tp‐Tend (healthy male subjects [3]; 3 mg/kg, 1 mg/mL): 5.0 ± 1.9 ms
ΔΔJp‐Tpc (healthy male subjects [3]; 3 mg/kg, 1 mg/mL): 9.8 ± 3.5 ms
ΔΔQRS (healthy male subjects [3]; 3 mg/kg, 1 mg/mL): 0.4 ± 1.2 ms
ΔΔQTcF (healthy male subjects [3]; 3 mg/kg, 1 mg/mL): 16.0 ± 4.3 ms
ΔΔ Tp‐Tend (healthy male subjects [3]; 4 mg/kg, 1 mg/mL): 5.0 ± 1.9 ms
ΔΔJp‐Tpc (healthy male subjects [3]; 4 mg/kg, 1 mg/mL): 9.9 ± 3.5 ms
ΔΔQRS (healthy male subjects [3]; 4 mg/kg, 1 mg/mL): 0.4 ± 1.2 ms
ΔΔQTcF (healthy male subjects [3]; 4 mg/kg, 1 mg/mL): 16.1 ± 4.3 ms
ΔΔ Tp‐Tend (healthy male subjects [3]; 5 mg/kg, 1 mg/mL): 5.0 ± 1.9 ms
ΔΔJp‐Tpc (healthy male subjects [3]; 5 mg/kg, 1 mg/mL): 9.8 ± 3.5 ms
ΔΔQRS (healthy male subjects [3]; 5 mg/kg, 1 mg/mL): 0.4 ± 1.2 ms
ΔΔQTcF (healthy male subjects [3]; 5 mg/kg, 1 mg/mL): 16.0 ± 4.3 ms
ΔΔ Tp‐Tend (healthy male subjects [3]; 6 mg/kg, 1 mg/mL): 6.5 ± 2.3 ms
ΔΔJp‐Tpc (healthy male subjects [3]; 6 mg/kg, 1 mg/mL): 11.7 ± 3.9 ms
ΔΔQRS (healthy male subjects [3]; 6 mg/kg, 1 mg/mL): 0.1 ± 1.4 ms
effect on PR interval (healthy male subjects [3]; all dose levels): no effect
effect on P‐wave duration (healthy male subjects [3]; all dose levels): no effect
effect on QRS duration (healthy male subjects [3]; all dose levels): no effect
effect on QTcF interval and QT subintervals (healthy male subjects [3]; all dose levels): dose‐dependent transient effect
effect on RR interval (healthy male subjects [3]; all dose levels): no effect
subjects with QTcF interval exceeding 450 ms (healthy male subjects [3]; any dose level): no subject
subjects with QTcF interval prolongation of > 60 ms (healthy male subjects [3]; any dose level): no subject
slope of concentration-effect on Tp‐Tend interval (± standard error) (healthy male subjects [3]; prespecified linear model, P = 0.001): 0.670 ± 0.221 ms/(ug/mL)
slope of concentration-effect on QTcF interval (± standard error) (healthy male subjects [3]; prespecified linear model, P = 0.003): 1.201 ± 0.431 ms/(ug/mL)
slope of concentration-effect on Jp‐Tpc interval (± standard error) (healthy male subjects [3]; prespecified linear model, P = 0.007): 0.799 ± 0.327 ms/(ug/mL)
slope of concentration-effect on QRS duration (± standard error) (healthy male subjects [3]; prespecified linear model, P = 0.870): −0.145 ± 0.129 ms/(ug/mL)
inhibition of KCa2 channel subclasses (KCa2 channel [6]): inhibits all three subclasses of KCa2 channels
IC50 (KCa2 channel [6]; read-out: IC50 for the KCa2 channel, preclinical, no reference given): 770 nM
IC50 (KCa2 channel [6]; read-out: IC50 for the KCa2 channels, in vitro, ref unpublished data): ~1000 nM
IC50 [7]: 4000 nM
free fraction [8]: 6.4%
tremor (minipigs): induced tremor
atrial refractoriness (conscious pigs): selectively increase atrial refractoriness; also recorded: increased atrial refractoriness
conversion of vernakalant‐resistant AF (conscious pigs): converted vernakalant‐resistant AF
effect on ventricular repolarization (conscious pigs): little or no effect
reinduction of AF (conscious pigs): prevented its reinduction
effect on the ventricular interval [9]: no effect

Compound: CN(CCOc1ccc(NS(C)(=O)=O)cc1)CCc1ccc(NS(C)(=O)=O)cc1 [Dofetilide, dofetilide]
effect on Jp‐Tpc interval per concentration [10]: 14.1 ms per ng/mL
effect on Tp‐Tend interval per concentration [10]: 14.5 ms per ng/mL
